The ED50 is the dose at which the effect has come halfway, by size or by number of responders. By Ki is commonly meant the equilibrium dissociation constant of an inhibitor or competing ligand from its target. The inhibition in vivo is the percentage by which the read-out fell short of the control. For orientation: IC50 means the concentration that inhibits the measured activity by half.

Assay [1] relates to Mus musculus. In words: Antinociceptive activity in intratracheally dosed mouse assessed as maximum latency after 5 mins by tail-flick assay. The settings on record: inhaled or nasal.
Assay [2] has as its system Mus musculus. As to the kind of experiment: Antinociceptive activity in sc dosed mouse assessed as jumping or licking of paw behavior after 5 mins by hot-plate test.
The subject of assay [3] is Mus musculus. In words: Antinociceptive activity in sc dosed mouse assessed as reduction of body rectal temperature. The assay is classed as functional.
The test system of assay [4] is Mus musculus. As to the kind of experiment: Antinociceptive activity in sc dosed mouse assessed as spontaneous locomotor activity measured for 10 mins. The assay is classed as functional.
The target of assay [5] is T1, Neuronal acetylcholine receptor; alpha4/beta2 (Rattus norvegicus) (UniProt P09483+P12390). As to the kind of experiment: Agonist activity at rat alpha4beta2 nAChR expressed in Xenopus laevis oocytes assessed as mean current response at 100 uM by two-electrode voltage clamp electrophysiology assay relative to acetylcholine. The assay is classed as cell-based. Background: Two-electrode voltage clamp is typically applied to oocytes expressing channels or transporters.

Assay [6] addresses T2, Neuronal acetylcholine receptor; alpha3/beta4 (Rattus norvegicus) (UniProt P04757+P12392). In words: Agonist activity at rat alpha3beta4 nAChR expressed in Xenopus laevis oocytes assessed as mean current response at 100 uM by two-electrode voltage clamp electrophysiology assay relative to acetylcholine. It is filed as cell-based.
Assay [7] deals with Neuronal acetylcholine receptor subunit alpha-7 (Rattus norvegicus) (UniProt Q05941). In words: Agonist activity at rat alpha7 nAChR expressed in Xenopus laevis oocytes assessed as mean current response at 100 uM by two-electrode voltage clamp electrophysiology assay relative to acetylcholine. The assay is classed as cell-based.
Assay [8] concerns the target T3, Neuronal acetylcholine receptor; alpha4/beta2 (Rattus norvegicus, UniProt P09483+P12390). As to the kind of experiment: Displacement of [3H]-epibatidine from alpha4beta2 nAChR in rat cerebral cortex homogenates after 4 hrs by liquid scintillation counting. It is filed as tissue-based. Background: Loss of bound radioactivity is the signal in a displacement assay; it reports binding, not function.

Assay [9] deals with Mus musculus. In words: Antinociceptive activity in mouse assessed as maximum latency at 10 mg/kg, administered as intratracheally after 5 mins by tail-flick assay. The assay is classed as functional.
Assay [10] concerns Mus musculus. In words: Antinociceptive activity in mouse assessed as jumping or licking of paw behavior at 10 mg/kg, sc after 5 mins by hot-plate test. The assay is classed as functional. (Thermal pain tests record how soon the animal reacts.)
The subject of assay [11] is Mus musculus. In words: Antinociceptive activity in mouse assessed as reduction of body rectal temperature at 10 mg/kg, sc. The assay is classed as functional. More on the design: scale not given: the % may be the effect or the level left.
The test system of assay [12] is Mus musculus. As to the kind of experiment: Antinociceptive activity in mouse assessed as spontaneous locomotor activity at 10 mg/kg, sc measured for 10 mins. It is filed as functional.
Assay [13] concerns Mus musculus. In words: Antinociceptive activity in intratracheally dosed mouse assessed as inhibition of nicotine-induced antinociception after 5 mins by tail-flick assay. The assay is classed as functional.
The test system of assay [14] is Mus musculus. As to the kind of experiment: Antinociceptive activity in mouse assessed as inhibition of nicotine-induced antinociception at 1000 ug/kg, sc after 5 mins by hot-plate test. The assay is classed as functional.
Assay [15] concerns the target Neuronal acetylcholine receptor subunit alpha-7 (Rattus norvegicus) (UniProt Q05941). As to the kind of experiment: Antagonist activity at rat alpha7 nAChR expressed in Xenopus laevis oocytes assessed as inhibition of acetylcholine-induced mean current response by measuring remaining current at 100 uM by two-electrode voltage clamp electrophysiology assay relative to control; values are per cent of control.

Assay [16] concerns the target T1, Neuronal acetylcholine receptor; alpha4/beta2 (Rattus norvegicus). In words: Antagonist activity at rat alpha4beta2 nAChR expressed in Xenopus laevis oocytes assessed as inhibition of acetylcholine-induced mean current response by measuring remaining current at 100 uM by two-electrode voltage clamp electrophysiology assay relative to control; values are per cent of control.

For assay [17], the target named is T2, Neuronal acetylcholine receptor; alpha3/beta4 (Rattus norvegicus). In words: Antagonist activity at rat alpha3beta4 nAChR expressed in Xenopus laevis oocytes assessed as inhibition of acetylcholine-induced mean current response by measuring remaining current at 100 uM by two-electrode voltage clamp electrophysiology assay relative to control; values are per cent of control.

The subject of assay [18] is Mus musculus. As to the kind of experiment: Antinociceptive activity in sc dosed mouse assessed as inhibition of nicotine-induced antinociception after 5 mins by hot-plate test. It is filed as functional.
Assay [19] concerns the target T3, Neuronal acetylcholine receptor; alpha4/beta2. In words: Antagonist activity at rat alpha4beta2 nAChR expressed in Xenopus laevis oocytes assessed as inhibition of acetylcholine-induced mean current response by two-electrode voltage clamp electrophysiology assay. The assay is classed as cell-based. Summed up: (§1)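 Rat nAChRs in Xenopus oocytes under two-electrode voltage clamp. […] IC50 is taken from concentration-inhibition curves.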

In assay [20] the target is Neuronal acetylcholine receptor; alpha3/beta4 (Rattus norvegicus, UniProt P04757+P12392). In words: Antagonist activity at rat alpha3beta4 nAChR expressed in Xenopus laevis oocytes assessed as inhibition of acetylcholine-induced mean current response by two-electrode voltage clamp electrophysiology assay. The assay is classed as cell-based. Summed up: as §1
Assay [21] has as its target Neuronal acetylcholine receptor subunit alpha-7 (Rattus norvegicus, UniProt Q05941). As to the kind of experiment: Antagonist activity at rat alpha7 nAChR expressed in Xenopus laevis oocytes assessed as inhibition of acetylcholine-induced mean current response by two-electrode voltage clamp electrophysiology assay. It is filed as cell-based. The gist of the method:
as §1

In assay [22] the test system is Mus musculus. In words: Antinociceptive activity in mouse assessed as inhibition of nicotine-induced antinociception at 10000 ug/kg, sc after 5 mins by hot-plate test. It is filed as functional.

Sequence of Neuronal acetylcholine receptor; alpha3/beta4 (P04757 whole entry): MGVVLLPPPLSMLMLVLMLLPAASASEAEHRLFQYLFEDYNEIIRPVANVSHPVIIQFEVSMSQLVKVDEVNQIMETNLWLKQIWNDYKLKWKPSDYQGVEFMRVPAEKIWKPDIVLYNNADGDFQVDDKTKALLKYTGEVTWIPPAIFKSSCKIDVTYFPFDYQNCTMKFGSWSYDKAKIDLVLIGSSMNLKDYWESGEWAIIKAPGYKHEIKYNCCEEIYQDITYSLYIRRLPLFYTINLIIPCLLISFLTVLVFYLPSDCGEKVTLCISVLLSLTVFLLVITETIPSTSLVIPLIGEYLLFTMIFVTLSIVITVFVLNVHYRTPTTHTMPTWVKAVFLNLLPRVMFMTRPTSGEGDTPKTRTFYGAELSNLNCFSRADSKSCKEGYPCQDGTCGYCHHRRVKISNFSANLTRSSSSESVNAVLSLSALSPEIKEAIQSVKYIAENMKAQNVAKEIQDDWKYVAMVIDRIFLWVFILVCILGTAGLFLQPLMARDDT
Sequence of Neuronal acetylcholine receptor; alpha3/beta4 (P12392 whole entry): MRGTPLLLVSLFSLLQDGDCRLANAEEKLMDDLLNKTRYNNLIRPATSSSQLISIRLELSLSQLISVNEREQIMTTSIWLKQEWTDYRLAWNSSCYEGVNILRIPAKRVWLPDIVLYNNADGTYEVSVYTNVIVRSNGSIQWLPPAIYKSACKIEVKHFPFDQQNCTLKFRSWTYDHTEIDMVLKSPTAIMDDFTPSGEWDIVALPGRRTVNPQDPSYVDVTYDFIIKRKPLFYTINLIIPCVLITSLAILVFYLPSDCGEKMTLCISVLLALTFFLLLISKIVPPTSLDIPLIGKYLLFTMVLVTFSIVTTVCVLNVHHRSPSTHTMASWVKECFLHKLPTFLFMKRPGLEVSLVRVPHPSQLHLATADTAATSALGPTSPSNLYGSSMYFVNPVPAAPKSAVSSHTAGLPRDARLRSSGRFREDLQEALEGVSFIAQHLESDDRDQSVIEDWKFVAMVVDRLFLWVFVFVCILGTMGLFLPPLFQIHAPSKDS
Sequence of Neuronal acetylcholine receptor subunit alpha-7 (Q05941 whole entry): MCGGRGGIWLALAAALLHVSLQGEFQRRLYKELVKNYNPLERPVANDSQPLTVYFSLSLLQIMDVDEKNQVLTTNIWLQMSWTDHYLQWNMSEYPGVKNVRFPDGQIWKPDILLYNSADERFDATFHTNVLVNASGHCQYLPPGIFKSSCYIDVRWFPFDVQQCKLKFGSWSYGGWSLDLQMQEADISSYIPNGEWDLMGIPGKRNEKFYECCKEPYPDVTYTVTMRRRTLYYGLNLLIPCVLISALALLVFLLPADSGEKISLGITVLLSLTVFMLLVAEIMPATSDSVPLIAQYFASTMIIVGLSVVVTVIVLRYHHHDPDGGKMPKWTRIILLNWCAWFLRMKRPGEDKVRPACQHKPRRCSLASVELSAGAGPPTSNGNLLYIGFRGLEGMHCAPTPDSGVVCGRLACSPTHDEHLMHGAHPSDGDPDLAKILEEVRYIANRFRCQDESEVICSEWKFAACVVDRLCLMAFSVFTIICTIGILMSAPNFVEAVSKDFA
Sequence of Neuronal acetylcholine receptor subunit alpha-7 (Rattus norvegicus) (Q05941 whole entry): as above
T3 sequence (P09483 whole entry): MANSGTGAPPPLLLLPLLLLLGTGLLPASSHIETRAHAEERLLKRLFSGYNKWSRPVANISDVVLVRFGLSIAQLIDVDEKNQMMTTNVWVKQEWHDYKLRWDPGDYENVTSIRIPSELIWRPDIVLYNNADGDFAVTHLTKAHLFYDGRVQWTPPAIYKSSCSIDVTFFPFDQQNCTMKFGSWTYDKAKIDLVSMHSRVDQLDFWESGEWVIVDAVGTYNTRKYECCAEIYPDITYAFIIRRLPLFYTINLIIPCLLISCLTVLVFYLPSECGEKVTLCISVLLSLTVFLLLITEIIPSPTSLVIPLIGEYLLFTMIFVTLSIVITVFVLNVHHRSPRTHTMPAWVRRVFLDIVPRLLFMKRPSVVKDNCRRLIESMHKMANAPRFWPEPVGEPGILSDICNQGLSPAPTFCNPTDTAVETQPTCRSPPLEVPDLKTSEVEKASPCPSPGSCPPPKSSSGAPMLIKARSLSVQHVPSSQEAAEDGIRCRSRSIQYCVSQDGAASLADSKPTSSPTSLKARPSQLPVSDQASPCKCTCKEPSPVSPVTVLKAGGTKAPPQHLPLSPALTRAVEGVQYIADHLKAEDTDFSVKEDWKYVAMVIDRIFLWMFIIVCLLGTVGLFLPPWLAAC
T3 sequence (P12390 whole entry): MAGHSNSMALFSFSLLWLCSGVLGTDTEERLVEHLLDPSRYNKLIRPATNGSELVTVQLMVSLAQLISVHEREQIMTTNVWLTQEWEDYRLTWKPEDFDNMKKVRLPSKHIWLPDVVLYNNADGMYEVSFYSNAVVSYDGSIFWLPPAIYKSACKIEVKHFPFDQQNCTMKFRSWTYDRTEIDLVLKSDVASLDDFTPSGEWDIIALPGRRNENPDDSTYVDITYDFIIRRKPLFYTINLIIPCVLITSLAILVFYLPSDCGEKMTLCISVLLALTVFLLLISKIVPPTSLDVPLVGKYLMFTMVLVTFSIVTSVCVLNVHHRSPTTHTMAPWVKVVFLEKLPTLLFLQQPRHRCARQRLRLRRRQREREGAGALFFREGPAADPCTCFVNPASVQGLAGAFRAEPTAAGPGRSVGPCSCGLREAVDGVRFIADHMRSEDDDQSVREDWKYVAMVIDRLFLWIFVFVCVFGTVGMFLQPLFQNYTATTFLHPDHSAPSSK

Regarding `Clc1ccc([C@H]2C[C@H]3CC[C@H]2N3)cn1`, the 50% effective dose (ED50) in the assay with Mus musculus [1] was found to be 0.006 mg/kg; in the assay with Mus musculus [2], 0.004 mg/kg; in the assay with Mus musculus [3], 0.004 mg/kg; with Mus musculus [4], 0.001 mg/kg. In addition, the Activity in assay [5] was 131%; in [6] it was 97%; in assay [7] it was 150%.

As to `Nc1cc(-c2cncc([C@H]3C[C@H]4CC[C@H]3N4)c2)ccn1` (racemic), in assay [8], the inhibition constant (Ki) is 0.38 nM. Also, the Activity is 1% with Mus musculus [9]; 5% with Mus musculus [10]; 0% in the assay with Mus musculus [11]; 20% in the assay with Mus musculus [12]; 0% in assay [5]; 1.2% in [6]. The Activity in [7] was 12%. Also, the AD50 in the assay with Mus musculus [13] is 0.001 mg/kg. The inhibition in vivo at 1 mg/kg in the assay on Mus musculus [14] was 32%. For the same molecule, the figures for the residual activity in [15], in assay [16] and in assay [17] were 44%, 5.2% and 4.2%, respectively.

Molecule `COc1cc(-c2cncc([C@H]3C[C@H]4CC[C@H]3N4)c2)ccn1` (racemic) showed a Ki in [8] of 0.094 nM. In addition, the Activity worked out at 14% with Mus musculus [9]; 50% in the assay on Mus musculus [10]; 0% in assay [5]; 6.1% in [6]; 16% in [7]. Moreover, the ED50 in the assay with Mus musculus [3] is 10 mg/kg. Also, the AD50 was determined as 0.0003 mg/kg with Mus musculus [13] and 0.9 mg/kg in the assay with Mus musculus [18]. Moreover, the IC50 worked out at 1.2 µM in assay [19], 13 µM in assay [20] and 114 µM in [21]. Also, the residual activity in [15] was 47%; in assay [16], 4%; in [17], 7.2%.

The molecule `c1cncc(-c2cncc([C@H]3C[C@H]4CC[C@H]3N4)c2)c1` (racemic) gave a Ki in assay [8] of 0.81 nM. Moreover, the Activity in the assay with Mus musculus [9] is 3%; with Mus musculus [10], 14%; in assay [5], 0%; in assay [6], 4.5%; in assay [7], 5.8%. The results for the median effective dose (ED50) in the assay on Mus musculus [3] and with Mus musculus [4] were 7 mg/kg and 3 mg/kg, respectively. Also, the AD50 was 0.00068 mg/kg in the assay with Mus musculus [13] and 2 mg/kg in the assay with Mus musculus [18]. Also, the IC50 in assay [19] turned out to be 6.4 µM; in assay [20], 22 µM; in assay [21] it was 117 µM. In addition, the residual activity came to 59% in assay [15], 5.3% in [16] and 14% in assay [17].

As for `CN1CCC[C@H]1c1cccnc1` [NICOTINE], the ED50 in the assay with Mus musculus [1] stood at 1.3 mg/kg; with Mus musculus [2], 0.65 mg/kg; in the assay on Mus musculus [3], 1 mg/kg; with Mus musculus [4], 0.5 mg/kg. The values for the Activity in assay [5], in assay [6] and in assay [7] were 40%, 37% and 43%, respectively.

As to `c1cnc2cc3c(cc2n1)[C@@H]1CNC[C@H]3C1` [VARENICLINE], the Activity in the assay with Mus musculus [9] is 11%; with Mus musculus [10], 10%; in assay [5], 13%; in assay [6], 66%; in assay [7] it was 74%. Moreover, the values for the median effective dose (ED50) in the assay on Mus musculus [3] and in the assay on Mus musculus [4] were 2.8 mg/kg and 2.1 mg/kg, respectively. The AD50 in the assay on Mus musculus [13] was found to be 0.0002 mg/kg; in the assay on Mus musculus [18], 0.47 mg/kg.

In assay [8], `Nc1ccc(-c2cncc([C@H]3C[C@H]4CC[C@H]3N4)c2)cn1` (racemic) showed a Ki of 0.9 nM. Further, the Activity in the assay on Mus musculus [9] was found to be 3%; in the assay on Mus musculus [10], 14%; in the assay with Mus musculus [11] it was 0%; in the assay with Mus musculus [12], 20%; in assay [5], 0%; in [6], 0%. Besides, in assay [7], the Activity worked out at 7%. Moreover, the AD50 with Mus musculus [13] was determined as 0.0015 mg/kg. In addition, the inhibition in vivo at 10 mg/kg in the assay with Mus musculus [22] was 50%. For the same molecule, the residual activity in assay [15] came out at 46%; in assay [16], 5.7%; in assay [17], 5.4%.

`Clc1ccc(-c2cncc([C@H]3C[C@H]4CC[C@H]3N4)c2)cn1` (racemic) had an inhibitory constant (Ki) in assay [8] of 0.12 nM. The Activity was 8% in the assay on Mus musculus [9]; 17% in the assay with Mus musculus [10]; 0% in assay [5]; 3.1% in assay [6]; 4.8% in assay [7]. The ED50 with Mus musculus [3] turned out to be 5.5 mg/kg; in the assay with Mus musculus [4] it was 0.56 mg/kg. In addition, the AD50 in the assay on Mus musculus [13] was determined as 0.0005 mg/kg. Also, the inhibition in vivo at 1 mg/kg in the assay with Mus musculus [14] was 10%. For the same molecule, the IC50 in [19] was found to be 2.7 µM; in assay [20], 24 µM; in assay [21], 66 µM. Moreover, the residual activity in [15] is 38%; in assay [16] it was 4.8%; in assay [17], 12%.

Source of the values: ChEMBL document CHEMBL3608275, “Synthesis, nicotinic acetylcholine receptor binding, in vitro and in vivo pharmacology properties of 3'-(substituted pyridinyl)-deschloroepibatidine analogs” (Bioorg Med Chem, 2015).
